How the values were obtained:
A549 = test: Cytotoxicity against human A549 cells after 48 hrs by SRB assay; type: cell-based; conditions: A549, 48 h
[1] = Cytotoxicity against rat C6 cells assessed as cell viability at 20 uM after 24 hrs by MTT assay relative to control; type: cell-based; conditions: read-out: Activity
In short: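 C6 cells treated with 20 μM of each compound. Viability determined by MTT assay and expressed as a percentage. Means ± SD of three independent experiments.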

C6 = test: Neuroprotective activity in rat C6 cells assessed as NGF secretion at 20 uM after 24 hrs by ELISA relative to control; type: functional
In short: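 C6 cells given 20 μM of each compound for 24 h. NGF secreted into the C6-conditioned medium quantified by ELISA, as a percentage of the untreated control (set at 100%). Means ± SD of three independent experiments.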

SK-OV-3 = test: Cytotoxicity against human SKOV3 cells after 48 hrs by SRB assay; type: cell-based; conditions: SK-OV-3, 48 h
SK-MEL-2 = test: Cytotoxicity against human SK-MEL-2 cells after 48 hrs by SRB assay; type: cell-based; conditions: SK-MEL-2, 48 h
HCT-15 = test: Cytotoxicity against human HCT15 cells after 48 hrs by SRB assay; type: cell-based; conditions: HCT-15, 48 h
BV-2 [2] = test: (§1) Cytotoxicity against mouse BV2 cells assessed as cell viability at 20 uM after 24 hrs by MTT assay relative to control; type: cell-based; conditions: bv-2, 24 h, 20 µM
In short: (§2)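 BV-2 microglia exposed to 20 μM of each compound. Viability read by MTT and given as a percentage. Means ± SD of three independent experiments.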

[3] = as §1; type: cell-based, BV-2; conditions: BV2 cells, read-out: Activity; in short: as §2
BV-2 [4] = test: Antiinflammatory activity in mouse BV2 cells assessed as inhibition of LPS-induced nitrite production after 24 hrs by Griess assay; type: functional, cell-based; conditions: BV-2, 24 h
In short: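 LPS-activated murine microglial BV-2 cells. IC50 taken as the concentration (μM) giving 50% inhibition of NO production. Means of three independent experiments, as means ± SD.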

SMILES | IC50 (A549) [µM] | viability at 24 h, 20 µM [1] [%] | Activity (C6) [%] | IC50 (SK-OV-3) [µM] | IC50 (SK-MEL-2) [µM] | IC50 (HCT-15) [µM] | Activity (BV-2 [2]) | viability at 24 h, 20 µM [3] [%] | IC50 (BV-2 [4]) [µM]
O=C1C=C2C=C[C@@H]3C[C@@]2(O1)[C@@H]1CCC(=O)C(=O)N31 | > 10 | 101 | 172.7 | > 10 | > 10 | > 10 |  |  | 
O=C1C=C2C=C[C@@H]3C[C@@]2(O1)[C@@]1(O)[C@H]2O[C@H]2CCN31 | 6.8 |  |  | 3.4 | 1.9 | 1.5 | Toxic |  | 
CO[C@H]1CCN2[C@@H]3C=CC4=CC(=O)O[C@]4(C3)[C@@H]2C1 | > 10 |  |  | > 10 | > 10 | > 10 |  | 88.7 | 31.5
CO[C@H]1CCN2O[C@H]3C=CC[C@@]4(OC(=O)C=C34)[C@@H]2C1 | > 10 |  |  | > 10 | > 10 | > 10 |  |  | 
O=C1C=C2C=CCC[C@]2(c2ccccn2)O1 | > 10 |  |  | > 10 | > 10 | > 10 |  |  | 
O=C1C=C2C=C[C@@H]3C[C@@]2(O1)[C@@H]1[C@H]2O[C@H]2CCN31 | > 10 | 101 | 145.3 | > 10 | > 10 | > 10 |  | 92.8 | 12.6
O=C1C=C2C=C[C@H](O)C[C@@H]2O1 | > 10 |  |  | > 10 | > 10 | > 10 |  |  | 
O=C1C=C2C=C[C@H]3C[C@]2(O1)[C@H]1CCCCN1O3 | > 10 |  |  | > 10 | > 10 | > 10 |  | 96.7 | 12.1
O=C1C=C2C=C[C@H](O)C[C@]2(c2ccccn2)O1 | > 10 |  |  | > 10 | > 10 | > 10 |  |  | 
CO[C@H]1CCN2O[C@]34C=C[C@H](O)C[C@]3(OC(=O)C4)[C@@H]2C1 | > 10 |  |  | > 10 | > 10 | > 10 |  |  | 
O=C1C=C2C=C[C@H]3C[C@@]2(O1)[C@@H]1C[C@@H](O)CCN1O3 | > 10 |  |  | > 10 | > 10 | > 10 |  |  | 
CO[C@H]1CCN2[C@@H]3C=CC4=CC(=O)O[C@]4(C3)[C@H]2C1 | > 10 |  |  | > 10 | > 10 | > 10 |  | 108 | 7.7
COc1cc([C@@H]2c3cc4c(cc3[C@@H](O[C@@H]3O[C@@H]5CO[C@@H](C)O[C@H]5[C@H](O)[C@H]3O)[C@H]3COC(=O)[C@H]23)OCO4)cc(OC)c1O [ETOPOSIDE] | 0.7 |  |  | 1.8 | 0.3 | 0.3 |  |  | 
CO[C@H]1CCN2O[C@@H]3C=CC4=CC(=O)O[C@]4(C3)[C@@H]2C1 [SECURINEGA AMAMINE D] | > 10 |  |  | > 10 | > 10 | > 10 |  | 86.5 | 23.9
O=C1C=C2C=C[C@@H]3C[C@@]2(O1)[C@H]1CCCCN31 [SECURININE] | > 10 | 102 | 141.1 | > 10 | > 10 | > 10 |  | 101 | 1.1
CCCCC/C=C/C(=O)CCc1ccc(O)c(OC)c1 [SHOGAOL] |  | 112 | 138.7 |  |  |  |  |  | 
CNC(=N)NCCC[C@H](N)C(=O)O [TILARGININE] |  |  |  |  |  |  |  | 99.7 | 

From ChEMBL document CHEMBL4316661, “Securinega Alkaloids from the Twigs of Securinega suffruticosa and Their Biological Activities” (J Nat Prod, 2019)
